This is a sample that favours compounds with a hit; in the whole collection about 3.1% have one here.
SENP7 block = SENP7 protease inhibitors, primary screen, biochemical, luminescence, uHTS; 330,000 compounds, 1.5% hits; inhibition, % at 5 µM; recombinant SENP7, Z-RLRGG-aminoluciferin luminescence, 40 min; Sentrin-specific protease 7 (Homo sapiens), Q9BQF6;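 active means inhibition above about 50% at the single test dose, limit read from the data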
SENP8 block-1 = human SENP8 protease inhibitors, primary screen, biochemical, fluorescence, Nedd8 protein substrate, uHTS | AID 602440, 2012 | Sentrin-specific protease 8 (Homo sapiens), Q96LD8 | recombinant SENP8 | inhibition, % at 20 µM | 360,000 compounds, 0.64% hits; in the data active means inhibition mostly above about 40%, no sharp cut-off; inactive means mostly below about 27%
SENP6 block = SENP6 protease inhibitors, primary screen, biochemical, luminescence, uHTS; Sentrin-specific protease 6 (Homo sapiens), Q9GZR1; Recombinant SENP6 catalytic domain, aminoluciferin luminescence; inhibition, % at 10 µM; 330,000 compounds, 1.8% hits;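 active means inhibition above about 50% at the single tested dose, limit read from the data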
SENP8 block-2 = SENP8 protease inhibitors, primary screen, biochemical, luminescence | Sentrin-specific protease 8 (Homo sapiens), Q96LD8 | purified SENP8, Z-RLRGG-aminoluciferin cleavage | inhibition, % at 10 µM | 330,000 compounds, 1.2% hits; in the data active means inhibition above about 50%
UBC13 inh = UBC13 polyubiquitin chain formation inhibitors, primary screen, biochemical, TR-FRET, uHTS; Ubiquitin-conjugating enzyme E2 N (Homo sapiens), P61088; inhibition, % at 20 µM; 330,000 compounds, 0.47% hits; AID 485273, 2010; in the data active means inhibition above about 45%, passing the limit was not always enough
Target sequence (P61088 whole entry, looked up): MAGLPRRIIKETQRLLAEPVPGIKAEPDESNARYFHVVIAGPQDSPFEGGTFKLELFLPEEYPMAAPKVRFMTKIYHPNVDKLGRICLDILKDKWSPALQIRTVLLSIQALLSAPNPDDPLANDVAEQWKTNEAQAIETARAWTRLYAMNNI
Apaf1 inhib = inhibitors of human Apaf-1 apoptosome, primary screen, biochemical, DEVD-Rh110 fluorescence, uHTS; reconstituted apoptosome caspase-3 activity; Apoptotic protease-activating factor 1 (Homo sapiens), O14727; 330,000 compounds, 0.71% hits; inhibition, % at 20 µM; active means inhibition of at least 40% at 20 µM
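System – cell-free apoptosome with Apaf-1, procaspase-3 and caspase-9 · Buffer or medium – pH 7.5 Hepes buffer with CHAPS, BSA, DTT · Also added – cytochrome c with DEVD-Rh110 · Times – 30 min compound preincubation, 50 min activation, room temperature · Technique – Rh110 fluorescence intensity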
Casp3 UBC13 ctr = CASP3 inhibitor validation, counterassay for project on UBE2N polyubiquitination blockers, biochemical, one dose; shares compounds with UBC13 inh; Recombinant caspase-3, Caspase-Glo 3/7 luminescence, 60 min; inhibition, % at 20 µM; 1,400 compounds, 4% hits; AID 488856, 2010;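 active means mean inhibition across replicates above about 26%, limit read from the data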
Target sequence (P42574 whole entry, looked up): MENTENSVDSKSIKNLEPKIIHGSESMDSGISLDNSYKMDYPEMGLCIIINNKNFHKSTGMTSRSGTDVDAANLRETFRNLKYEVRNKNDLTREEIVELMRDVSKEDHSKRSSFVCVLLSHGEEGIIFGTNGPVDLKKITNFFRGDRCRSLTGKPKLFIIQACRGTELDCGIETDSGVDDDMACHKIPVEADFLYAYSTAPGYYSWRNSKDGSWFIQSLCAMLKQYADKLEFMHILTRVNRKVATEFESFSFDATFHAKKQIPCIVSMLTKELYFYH
UBC13 confirm = UBC13 polyubiquitination inhibitors, single-point retest, confirmation, biochemical, TR-FRET, single concentration. shares compounds with UBC13 inh. 1,400 compounds, 68% hits. inhibition, % at 10 µM; in the data active means inhibition above about 45%
Apaf-1 inh conf2 = Apaf-1 inhibitors, single-dose retest, confirmation, biochemical, fluorescence, DEVD-Rh110, 20 µM; shares compounds with Apaf1 inhib; reconstituted apoptosome, caspase-3 DEVD-Rh110 fluorescence; inhibition, % at 20 µM; 1,800 compounds, 25% hits; AID 504614, 2011;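 active means mean inhibition of at least 40% at 20 µM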
Rh110 interf inh = Rh110 fluorescence interference by putative Apaf-1 inhibitors, confirmation, artefact control for Apaf-1 inhibitor project, biochemical, 20 µM | quenched caspase reaction | shares compounds with Apaf1 inhib | AID 504615, 2011 | 1,800 tested, under 10 active | activation (fluorescence interference), % at 20 µM;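 active means signal rise of 40% or more at 20 µM, treated as a fluorescence artifact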
Fluor interf inh = fluorescence interference of Apaf-1 inhibitor hits, dose response, artefact control for Apaf-1 inhibitor project; shares compounds with Apaf1 inhib; fluorescence interference counterscreen, Apaf-1 assay format; IC50, µM; 460 tested, under 10 active; AID 588538, 2011; call rule not given here
Numbers stand for hits; 0 = inactive; - = no result shown.

SMILES	SENP7 block	SENP8 block-1	SENP6 block	SENP8 block-2	UBC13 inh	Apaf1 inhib	Casp3 UBC13 ctr	UBC13 confirm	Apaf-1 inh conf2	Rh110 interf inh	others
COCC(=O)Nc1sc2c(c1C(=O)OC)CCCC2	0	0	0	0	0	0	-	-	-	-
CCC(C)Sc1ccc(-c2nc3ccc(C)cn3c2NC2CCCCC2)cc1 (stereo not drawn)	0	-	0	0	0	40.9	-	-	0	0
CCOC(=O)c1c(CN2CCN(c3ccccc3)CC2)oc2ccc(O)cc12	0	0	0	0	91.4	0	0	82.8	-	-
CC(C)C(=O)NC(c1cccs1)c1cc([N+](=O)[O-])c2cccnc2c1O (stereo not drawn)	0	44.5	0	0	0	68.3	-	-	0	0
O=C1/C(=C/c2cccnc2)SC(=S)N1Nc1ccccc1	0	0	0	0	0	0	-	-	-	-
Cc1cccc(C)c1NC(=O)C(c1cc2ccccc2o1)N1CCC(c2ccccc2)CC1 (stereo not drawn)	-	0	-	-	-	-	-	-	-	-
CCC(CC)C(=O)N(C)c1c(C)nc2c(OCc3ccc(C(F)(F)F)cc3)cccn12	-	0	-	-	-	-	-	-	-	-
CC[C@@H](C)[C@@H]1CN([C@@H](C)CN2CCC[C@H]2CN2C(N)=NC[C@H]2CC(C)C)C(=N)N1CCc1ccc(Cl)c(Cl)c1	0	0	0	0	69	52	0	70	0	0
Cc1cc(C=C2C(=O)CCCC2=O)c(C)n1-c1ccccc1	0	0	0	0	0	0	-	-	-	-
COc1ccc(NC(=S)Nc2ccc3nc(C)c(C)nc3c2)cc1	0	0	0	0	0	0	-	-	-	-
COc1ccc(/C=N/Nc2cc(C)nc3ccc(Br)cc23)cc1	0	0	0	0	60.8	55.5	0	84.6	0	0
CCOC(=O)N1CCN(S(=O)(=O)c2ccc(C(=O)N(CCCN(C)C)c3nc4ccc(CC)cc4s3)cc2)CC1	0	0	0	0	0	55	-	-	0	0
CCN1CCN(Cc2ccc(NC(=O)c3ccc(C)c(NC(=O)C(=O)c4c[nH]c5ccccc45)c3)cc2C(F)(F)F)CC1	0	0	0	0	53	74	0	96	0	0
CCN1CCN(Cc2ccc(NC(=O)c3cc(NC(=O)C(=O)c4c[nH]c5ccccc45)cc(OC)c3)cc2C(F)(F)F)CC1	0	0	0	0	55	41	0	76	0	0
CCCCN1CCCCC1(C)C(=O)NCc1cccc(OC)c1 (stereo not drawn)	-	0	-	-	-	-	-	-	-	-
CCCCCCCNC(=O)C1(CC2CC(c3ccc(Cl)cc3)=NO2)CCNCC1 (stereo not drawn)	0	0	0	0	83	41	0	80	0	0
COc1ccc(-c2coc3cc(O)ccc3c2=O)cc1OC	0	0	0	0	0	0	-	-	-	-

Assay outcomes deposited in PubChem by Sanford-Burnham Center for Chemical Genomics.
